Experimental data from ChEMBL document CHEMBL3286338, “SAR studies on hydropentalene derivatives--Important core units of biologically active tetramic acid macrolactams and ptychanolides” (Bioorg Med Chem, 2014).
Activity calls are given as the source filed them. The rule behind the calls is not given here.

Legend:
L929 [1] = test: Antiproliferative activity against mouse L929 cells by MTT assay; type: functional, cell-based
Outline: (§1)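 Cells kept in supplier-recommended media at 37 °C, 10% CO2. Serial dilutions added to a cell suspension (50,000 per mL) and incubated 5 d alongside blank and solvent controls. MTT then added to 0.5 mg mL^-1 final for 2 h, and formazan precipitate collected by centrifugation. Run as two parallel experiments; activity taken as mean relative to controls set at 100%.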

[2] = Antiproliferative activity against human KB-3-1 cells by MTT assay; type: functional, cell-based; outline: as §1
PtK2 [3] = test: Effect on chromosme distribution in Potorous tridactylus PtK2 cells at 4 ug/ml for overnight incubation by DAPI staining analysis; type: functional, cell-based
Outline: (§2)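 PtK2 cells on glass coverslips incubated overnight with compound or with methanol only. For alpha-tubulin staining, fixed in cold (-20 °C) MeOH/acetone (1:1) for 10 min, then probed with primary antibody. DNA counterstained. Microtubular network, mitotic spindles and chromosome distribution assessed by fluorescence microscopy.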

[4] = Cytotoxicity against Potorous tridactylus PtK2 cells by MTT assay; type: functional, cell-based; outline: as §1
PtK2 [5] = test: Effect on mitotic spindle in Potorous tridactylus PtK2 cells at 4 ug/ml for overnight incubation by DAPI staining analysis; type: functional, cell-based; outline: as §2
Tubulin (Sus scrofa) = Tubulin (Sus scrofa) (UniProt P02554+P02550); test: Inhibition of porcine tubulin polymerization at 500 ug/ml by fluorescence analysis; type: protein assay
Chain of Tubulin (Sus scrofa) (P02550 whole entry, looked up): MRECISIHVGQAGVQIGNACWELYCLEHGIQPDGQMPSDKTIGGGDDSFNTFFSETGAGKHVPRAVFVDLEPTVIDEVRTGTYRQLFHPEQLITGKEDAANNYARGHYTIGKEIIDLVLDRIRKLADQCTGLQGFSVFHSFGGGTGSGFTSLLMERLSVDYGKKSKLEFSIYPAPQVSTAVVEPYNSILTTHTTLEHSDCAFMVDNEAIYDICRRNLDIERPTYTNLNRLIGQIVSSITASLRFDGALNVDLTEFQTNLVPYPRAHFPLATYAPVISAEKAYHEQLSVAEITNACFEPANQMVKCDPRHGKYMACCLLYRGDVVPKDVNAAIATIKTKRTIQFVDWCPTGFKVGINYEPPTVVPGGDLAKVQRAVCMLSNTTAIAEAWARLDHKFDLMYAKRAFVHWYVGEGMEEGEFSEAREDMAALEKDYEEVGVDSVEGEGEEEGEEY
Chain of Tubulin (Sus scrofa) (P02554 whole entry, looked up): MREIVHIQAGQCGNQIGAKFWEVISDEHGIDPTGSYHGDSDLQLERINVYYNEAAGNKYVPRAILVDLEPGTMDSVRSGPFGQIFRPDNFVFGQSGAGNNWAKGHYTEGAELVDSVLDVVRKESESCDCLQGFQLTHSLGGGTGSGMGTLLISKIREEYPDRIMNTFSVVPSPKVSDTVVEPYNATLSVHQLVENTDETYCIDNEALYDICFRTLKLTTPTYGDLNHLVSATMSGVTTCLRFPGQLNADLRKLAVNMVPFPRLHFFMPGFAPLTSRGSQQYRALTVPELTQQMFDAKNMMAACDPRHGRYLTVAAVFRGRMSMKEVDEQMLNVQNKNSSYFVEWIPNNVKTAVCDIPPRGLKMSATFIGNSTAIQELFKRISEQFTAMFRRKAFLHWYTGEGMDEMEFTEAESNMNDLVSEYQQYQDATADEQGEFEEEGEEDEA
Outline: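 Porcine tubulin (kit master mix with buffer, glycerol and GTP) mixed with compound at a 5:50 volume ratio. Placed at once in a fluorimeter at 37 °C. Polymerization followed by incorporation of a fluorescent reporter, read at 460 nm (excitation 340 nm) for about 1 h. Methanol and nocodazole served as controls.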

PtK2 [6] = test: Effect on microtubular network in Potorous tridactylus PtK2 cells at 4 ug/ml for overnight incubation by DAPI staining analysis; type: functional, cell-based; outline: as §2
L929 [7] = test: Effect on microtubule polymerization in mouse L929 cells at 0.4 ug/ml by impedance profiling; type: cell-based
Outline: (§3)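 L-929 cell cultures incubated with compound while impedance was recorded over time. The time-dependent impedance curves served as a mode-of-action fingerprint and were compared statistically, by cluster analysis, against curves from a set of reference compounds. Controls received methanol.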

L929 [8] = test: Effect on spindle formation in mouse L929 cells at 0.4 ug/ml by impedance profiling; type: cell-based; outline: as §3
PtK2 [9] = test: Effect on F-actin cytoskeleton in Potorous tridactylus PtK2 cells at 3 ug/ml for overnight incubation by DAPI staining analysis; type: cell-based
Outline: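 PtK2 cells grown on glass coverslips and exposed to compound overnight, with methanol-only controls. Fixed in 3.7% formalin for 10 min, permeabilized with 0.1% Triton X-100 for 5 min, then stained with Alexa Fluor 488 phalloidin (1:100) for 1 h. F-actin (green) and DNA (blue) examined by fluorescence microscopy.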

L929 [10] = test: Effect on microtubule polymerization in mouse L929 cells at 3 ng/ml by impedance profiling; type: cell-based
Outline: (§4)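 L-929 mouse fibroblasts were cultured at 37 °C and 10% CO₂ in supplier-recommended medium. Cells were exposed to compound, with methanol-only controls, and impedance was recorded over time. The time-dependent impedance curves served as a mode-of-action fingerprint and were compared statistically, by cluster analysis, with curves from a panel of reference compounds, including microtubule-interfering agents.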

L929 [11] = test: Effect on spindle formation in mouse L929 cells at 3 ng/ml by impedance profiling; type: cell-based; outline: as §4

SMILES	IC50 (L929 [1])	IC50 [2]	further results
CC1(C)COC2(CC[C@@H]3[C@@H](O)[C@H](O)C[C@@H]32)OC1	> 40 µg/mL	> 40 µg/mL	–
O=C1C=C[C@H]2C(=O)C=C[C@@H]12	3 µM	6 µM	Activity (PtK2 [3]): Active; IC50 [4]: 3 µM; Activity (PtK2 [5]): Active; inhibition (Tubulin (Sus scrofa)): Active; Activity (PtK2 [6]): Active; Activity (L929 [7]): Active; Activity (L929 [8]): Active; Activity (PtK2 [9]): inactive
Cc1ccc(S(=O)(=O)N/N=C2/C[C@@H]3CC4(C[C@@H]3C2)OCC(C)(C)CO4)cc1	> 40 µg/mL	> 40 µg/mL	–
C=CC[C@@H]1C(=O)C[C@H]2C[C@@H](O[Si](c3ccccc3)(c3ccccc3)C(C)(C)C)[C@H](C)[C@H]21	5.1 µM	16.2 µM	–
CC(C)(C)[Si](O[C@@H]1[C@H]2CCC3(OCCO3)[C@H]2C[C@H]1O)(c1ccccc1)c1ccccc1	41 µM	–	–
Cc1cc(C)c(O[C@@H]2C[C@@H]3CC4(C[C@@H]3C2)OCC(C)(C)CO4)c(C)c1	> 40 µg/mL	> 40 µg/mL	–
C=CCC[C@H]1CC2(OCCO2)[C@@H]2C=CC(=O)[C@H]12 (racemic)	25.6 µM	32 µM	–
C[C@H]1[C@H](O[Si](c2ccccc2)(c2ccccc2)C(C)(C)C)C[C@]2(C)CC3(C[C@]12C)OCC(C)(C)CO3	15.8 µM	–	–
CC1(C)COC2(C[C@@H]3CC4OC4[C@@H]3C2)OC1 (stereo partly drawn)	> 40 µg/mL	> 40 µg/mL	–
C=C1C[C@@H]2CC3(C[C@@H]2C1)OCC(C)(C)CO3	> 40 µg/mL	> 40 µg/mL	–
C[C@@H]1[C@@H]2[C@@H](CC(=O)[C@H]2C)C[C@H]1O[Si](c1ccccc1)(c1ccccc1)C(C)(C)C	14.8 µM	7.4 µM	–
CC1(C)COC2(C[C@H]3C[C@H](O)C[C@H]3C2)OC1	> 40 µg/mL	> 40 µg/mL	–
CC(C)=CC[C@@H]1C(=O)C[C@H]2C[C@@H](O[Si](c3ccccc3)(c3ccccc3)C(C)(C)C)[C@H](C)[C@H]21	5.6 µM	21.7 µM	–
O=C1C[C@@H]2C[C@H](O)C[C@@H]2C1	> 40 µg/mL	> 40 µg/mL	–
CCC(=O)O[C@@H]1C[C@@H]2CC3(C[C@@H]2C1)OCC(C)(C)CO3	> 142 µM	> 142 µM	–
CC(C)(C)[Si](O[C@H]1C[C@H]2CC(=O)C[C@H]2C1)(c1ccccc1)c1ccccc1	> 40 µg/mL	> 40 µg/mL	–
C[C@H]1C(=O)C[C@]2(C)CC3(C[C@]12C)OCC(C)(C)CO3	> 150 µM	–	–
C[C@@H]1[C@H](O)C[C@]2(C)CC3(C[C@]12C)OCC(C)(C)CO3	> 150 µM	–	–
O=CCCCC1CC(=O)[C@H]2[C@@H]1CCC21OCCO1 (stereo partly drawn)	> 40 µg/mL	> 40 µg/mL	–

SMILES	IC50 (L929 [1])	IC50 [2]	further results
CC1(C)COC2(C[C@H]3C[C@@H](CO)C[C@H]3C2)OC1	> 40 µg/mL	> 40 µg/mL	–
C=CC[C@@H]1[C@H]2CC(=O)[C@H](C)[C@H]2C[C@H]1O[Si](c1ccccc1)(c1ccccc1)C(C)(C)C	32.4 µM	16 µM	–
CC(C)[Si](OC1CCCC1)(C(C)C)C(C)C	111 µM	124 µM	–
O=C1C2C(O)CCCC2[C@H]2[C@@H]1CC(Br)C21OCCO1 (stereo partly drawn)	22 µg/mL	10 µg/mL	–
O=C1CC(CCCCO)[C@H]2CCC3(OCCO3)[C@@H]12 (stereo partly drawn)	> 40 µg/mL	> 40 µg/mL	–
CC(C)(C)[Si](C)(C)OC1CCCC1	> 200 µM	> 200 µM	–
CCCC(=O)OCN(C(=O)[C@@H](NC(=O)[C@H]1CCCCN1C)[C@@H](C)CC)[C@H](C[C@@H](OC(C)=O)c1nc(C(=O)N[C@@H](Cc2ccc(O)cc2)C[C@H](C)C(=O)O)cs1)C(C)C	–	–	Activity (L929 [10]): Active; Activity (L929 [11]): Active
C=CCC[C@H]1CC(=O)[C@@H]2C=CC(=O)[C@H]12 (racemic)	20 µM	16.3 µM	–
O=C1C[C@@H]2C[C@@H](O)C[C@@H]2C1	> 40 µg/mL	> 40 µg/mL	–
C=CC[C@@H]1[C@H]2C/C(=N\NS(=O)(=O)c3ccc(C)cc3)[C@H](C)[C@H]2C[C@H]1O[Si](c1ccccc1)(c1ccccc1)C(C)(C)C	20 µM	13.3 µM	–
CC1(C)COC2(C[C@@H]3CC=C[C@@H]3C2)OC1	> 40 µg/mL	> 40 µg/mL	–
C=CC[C@@H]1[C@@H]2[C@@H](C/C(=N/NS(=O)(=O)c3ccc(C)cc3)[C@H]2C)C[C@H]1O[Si](c1ccccc1)(c1ccccc1)C(C)(C)C	> 67 µM	12.5 µM	–
C#CC(=O)O[C@H]1C[C@@H]2C[C@H](O[Si](c3ccccc3)(c3ccccc3)C(C)(C)C)C[C@@H]2C1	9.3 µM	–	–
CC(C)(C)[Si](OC1CCCC1)(c1ccccc1)c1ccccc1	61.6 µM	–	–
CC(C)(C)[Si](O[C@H]1[C@H]2CCC3(OCCO3)[C@H]2C[C@@H]1O)(c1ccccc1)c1ccccc1	38.8 µM	–	–
C=CC[C@@H]1[C@@H]2[C@@H](CC(=O)[C@H]2C)C[C@H]1O[Si](c1ccccc1)(c1ccccc1)C(C)(C)C	16.2 µM	20.3 µM	–
C=CC[C@@H]1[C@H]2[C@H](C)C=C[C@H]2C[C@H]1O[Si](c1ccccc1)(c1ccccc1)C(C)(C)C	7.2 µM	> 96 µM	–
CC(C)(C)[Si](C)(C)OC1CCCC2C1C(=O)[C@H]1CC(Br)C3(OCCO3)[C@@H]21 (stereo partly drawn)	32 µg/mL	> 40 µg/mL	–
C[C@@H]1[C@H](O[Si](c2ccccc2)(c2ccccc2)C(C)(C)C)C[C@]2(C)CC3(C[C@]12C)OCC(C)(C)CO3	11.8 µM	–	–

SMILES	IC50 (L929 [1])	IC50 [2]	further results
C[C@H]1[C@H](O)C[C@]2(C)CC3(C[C@]12C)OCC(C)(C)CO3	> 150 µM	–	–
CC(C)(C)[Si](OC1CCCCC1)(c1ccccc1)c1ccccc1	40 µg/mL	7.5 µg/mL	–
C=CC[C@H]1C(=O)C[C@@H]2[C@@H](C)[C@H](O[Si](c3ccccc3)(c3ccccc3)C(C)(C)C)C[C@@H]21	17.8 µM	6.9 µM	–
C=CC[C@@H]1[C@@H]2[C@H](C[C@H]1O[Si](c1ccccc1)(c1ccccc1)C(C)(C)C)[C@@H](C)C(=O)[C@H]2C	5.8 µg/mL	7.9 µg/mL	–
C[C@@H]1[C@H](O[Si](c2ccccc2)(c2ccccc2)C(C)(C)C)C[C@]2(C)CC(=O)C[C@]12C	35.7 µM	–	–
BrC1C[C@H]2[C@H](CC(Br)C23OCCO3)C12CCCC2 (stereo partly drawn)	> 40 µg/mL	> 40 µg/mL	–
CC(C)(C)[Si](OC1CCCCCC1)(c1ccccc1)c1ccccc1	40 µg/mL	6.2 µg/mL	–
O[C@@H]1[C@H]2CCC3(OCCO3)[C@H]2C[C@@H]1O	> 40 µg/mL	> 40 µg/mL	–
C1COC2(CC[C@@H]3[C@H]4O[C@H]4C[C@@H]32)O1	> 40 µg/mL	–	–
C=CC[C@@H]1[C@@H]2[C@@H](CC(=O)[C@H]2CC=C)C[C@H]1O	> 40 µg/mL	> 40 µg/mL	–
C[C@H]1[C@H](O[Si](c2ccccc2)(c2ccccc2)C(C)(C)C)C[C@]2(C)CC(=O)C[C@]12C	14.3 µM	–	–
C=CC[C@@H]1[C@H]2C=C[C@H](C)[C@H]2C[C@H]1O[Si](c1ccccc1)(c1ccccc1)C(C)(C)C	20.4 µM	> 96 µM	–
CC(C)(C)[Si](C)(C)OC1CCCC2C1C(O)[C@H]1CC(Br)C3(OCCO3)[C@@H]21 (stereo partly drawn)	15 µg/mL	14 µg/mL	–
CC(C)=CC[C@H]1C(=O)C[C@@H]2[C@@H](C)[C@H](O[Si](c3ccccc3)(c3ccccc3)C(C)(C)C)C[C@@H]21	23.9 µM	28.2 µM	–
O=C1CC[C@H]2[C@@H]1CCC21OCCO1	> 40 µg/mL	> 40 µg/mL	–
C[C@@H]1[C@H]2CC(=O)[C@H](C)[C@H]2C[C@H]1O[Si](c1ccccc1)(c1ccccc1)C(C)(C)C	7.4 µM	15.2 µM	–
O=C1C=C(CCCCOCc2ccccc2)[C@H]2CCC3(OCCO3)[C@@H]12	> 40 µg/mL	> 40 µg/mL	–
C=CC[C@@H]1[C@H]2CC(=O)[C@H](CC=C)[C@H]2C[C@H]1O	> 40 µg/mL	> 40 µg/mL	–
